The species named for one test is Mus musculus. Description: Neuroprotection against scopolamine-induced spartial performance deficits in mouse by water maze test. It counts as functional, organism-based.
Test [1] deals with PC-12. Description: Inhibition of amyloid beta peptide-induced redox disequilibrium assessed as increase in GSHPx activity in PC12 cells. In kind it is functional, cell-based. The conditions noted are these: Rattus norvegicus.
Test [2] has as its system PC-12. Description: Inhibition of staurosporine-induced apoptosis in PC12 cells. It counts as functional, cell-based. Particulars: Rattus norvegicus.
The target in the next test is Butyrylcholinesterase (Rattus norvegicus, UniProt Q9JKC1). Description: Inhibition of BuChE in rat serum. In kind it is cell-free. A digest of the protocol: (§1)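 Modified Ellman colorimetric cholinesterase assay. The AChE source was rat cortex homogenate and the BuChE source was rat serum. Inhibition was measured against each enzyme, and selectivity was taken as the BuChE IC50 over the AChE IC50.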
Sequence of Butyrylcholinesterase (Q9JKC1 whole entry): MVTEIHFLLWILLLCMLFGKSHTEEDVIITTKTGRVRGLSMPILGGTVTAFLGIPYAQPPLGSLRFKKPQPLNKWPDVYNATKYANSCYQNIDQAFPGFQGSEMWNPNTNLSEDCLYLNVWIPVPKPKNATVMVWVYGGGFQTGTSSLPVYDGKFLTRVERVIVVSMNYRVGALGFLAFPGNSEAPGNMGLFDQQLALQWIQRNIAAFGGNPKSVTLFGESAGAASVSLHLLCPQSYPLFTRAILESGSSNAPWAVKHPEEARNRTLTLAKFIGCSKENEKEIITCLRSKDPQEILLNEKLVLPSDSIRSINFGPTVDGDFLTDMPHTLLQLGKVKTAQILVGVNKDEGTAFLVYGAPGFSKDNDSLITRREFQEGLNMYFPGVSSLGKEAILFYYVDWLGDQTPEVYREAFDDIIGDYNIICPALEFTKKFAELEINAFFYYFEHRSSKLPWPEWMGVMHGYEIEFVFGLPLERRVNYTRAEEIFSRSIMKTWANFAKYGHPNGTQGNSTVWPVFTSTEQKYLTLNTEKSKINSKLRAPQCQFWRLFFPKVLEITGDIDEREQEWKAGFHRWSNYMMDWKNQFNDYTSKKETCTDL

The test system of test [3] is PC-12. Description: Reduction of amyloid beta peptide-induced cytotoxicity in PC12 cells. In kind it is functional, cell-based. The conditions noted are these: Rattus norvegicus.
The test system of test [4] is PC-12. Description: Inhibition of amyloid beta peptide-induced redox disequilibrium assessed as decrease in MDA level in PC12 cells. In kind it is functional, cell-based. The conditions noted are these: Rattus norvegicus.
The next test deals with T1, Acetylcholinesterase (Rattus norvegicus, UniProt P37136).
T1 sequence (P37136 whole entry): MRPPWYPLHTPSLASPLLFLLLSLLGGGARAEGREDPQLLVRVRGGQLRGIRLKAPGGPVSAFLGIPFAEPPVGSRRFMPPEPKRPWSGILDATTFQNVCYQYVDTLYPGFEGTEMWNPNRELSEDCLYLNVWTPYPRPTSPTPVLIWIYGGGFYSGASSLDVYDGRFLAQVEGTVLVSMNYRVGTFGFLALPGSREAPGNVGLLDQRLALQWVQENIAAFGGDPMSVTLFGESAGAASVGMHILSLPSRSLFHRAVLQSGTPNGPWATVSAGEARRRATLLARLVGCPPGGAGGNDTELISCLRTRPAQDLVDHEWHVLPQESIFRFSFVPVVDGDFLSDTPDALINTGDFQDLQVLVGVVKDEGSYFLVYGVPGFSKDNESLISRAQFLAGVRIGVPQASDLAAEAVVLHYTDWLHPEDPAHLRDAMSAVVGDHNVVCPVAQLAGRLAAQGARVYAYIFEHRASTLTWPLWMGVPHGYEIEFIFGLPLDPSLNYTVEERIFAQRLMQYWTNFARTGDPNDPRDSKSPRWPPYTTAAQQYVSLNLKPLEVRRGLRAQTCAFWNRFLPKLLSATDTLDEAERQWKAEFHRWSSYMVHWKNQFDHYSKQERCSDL
Description: Inhibition of AChE in rat cortex […].

The species entered for a further test is Rattus norvegicus. Description: Selectivity ratio of IC50 for rat BuChE to rat IC50 for AchE. A digest of the protocol: as §1
The subject of test [5] is PC-12. Description: Inhibition of amyloid beta peptide-induced redox disequilibrium assessed as decrease in SOD activity in PC12 cells. In kind it is functional, cell-based. The conditions noted are these: Rattus norvegicus.

Molecules are shown by their SMILES. Calls of active or inactive are those of the source. The rule behind the calls is not given here.

For `CC1=C[C@H]2Cc3[nH]c(=O)ccc3[C@@]3(C1)[C@@H]2CCCN3C(=O)CCN(C)CCCCCCCCCCN(C)CCC(=O)N1CCC[C@@H]2[C@H]3C=C(C)C[C@]21c1ccc(=O)[nH]c1C3`, the result in the test filed under Mus musculus, in the test with PC-12 [1], in the test with PC-12 [2], in the test with PC-12 [3], in the test on PC-12 [4] and with PC-12 [5] was Active. Further, the IC50 against Butyrylcholinesterase was 65 µM; on Acetylcholinesterase it was 0.0118 µM. For the same compound, the Ratio IC50 in the test listed under Rattus norvegicus came to 5510.
Take `CC1=C[C@H]2Cc3[nH]c(=O)ccc3[C@@]3(C1)[C@@H]2CCCN3C(=O)CN(C)CCCCCCN(C)CC(=O)N1CCC[C@@H]2[C@H]3C=C(C)C[C@]21c1ccc(=O)[nH]c1C3`: the results for the concentration for half-maximal inhibition (IC50) at Butyrylcholinesterase and at Acetylcholinesterase were 64.5 µM and 0.0762 µM, respectively. Besides, in the test listed under Rattus norvegicus, the Ratio IC50 is 846.
As to `CC1=C[C@H]2Cc3[nH]c(=O)ccc3[C@@]3(C1)[C@@H]2CCCN3C(=O)CCN(C)CCCCCCCCCCCCN(C)CCC(=O)N1CCC[C@@H]2[C@H]3C=C(C)C[C@]21c1ccc(=O)[nH]c1C3`, the IC50 came to 88.4 µM against Butyrylcholinesterase and 0.0231 µM at Acetylcholinesterase. The Ratio IC50 in the test filed under Rattus norvegicus turned out to be 3830.
The matching figures for `COc1ccccc1CN(C)CCCCCCCCCCN(C)CC(=O)N1CCC[C@@H]2[C@H]3C=C(C)C[C@]21c1ccc(=O)[nH]c1C3`: 8.65 µM, 0.0211 µM and 410.
The matching figures for `CC1=C[C@H]2Cc3[nH]c(=O)ccc3[C@@]3(C1)[C@@H]2CCCN3C(=O)CN(C)CCCCCCCCN(C)CC(=O)N1CCC[C@@H]2[C@H]3C=C(C)C[C@]21c1ccc(=O)[nH]c1C3`: 65.4 µM, 0.0508 µM and 1290.
The matching figures for `CC1=C[C@H]2Cc3[nH]c(=O)ccc3[C@@]3(C1)[C@@H]2CCCN3C(=O)CCN(C)CCCCCCCCN(C)CCC(=O)N1CCC[C@@H]2[C@H]3C=C(C)C[C@]21c1ccc(=O)[nH]c1C3`: 63 µM, 0.0185 µM and 3400.
Take `CC1=C[C@H]2Cc3[nH]c(=O)ccc3[C@@]3(C1)[C@@H]2CCCN3CCN1CCN(CN2CCC[C@@H]3[C@H]4C=C(C)C[C@]32c2ccc(=O)[nH]c2C4)CC1`: the 50% inhibitory concentration (IC50) on Butyrylcholinesterase is 192 µM; against Acetylcholinesterase, 0.407 µM. For the same compound, the Ratio IC50 in the test listed under Rattus norvegicus was found to be 472.

Usually IC50 stands for the midpoint of a concentration-inhibition curve. A low value points to inhibition by little substance.

These data come from ChEMBL document CHEMBL1146308 (Bioorg Med Chem, 2007).
